Laboratory results reported in ChEMBL document CHEMBL1811814, “Synthesis and evaluation of indole, pyrazole, chromone and pyrimidine based conjugates for tumor growth inhibitory activities--development of highly efficacious cytotoxic agents” (Eur J Med Chem, 2010).

Assays:
Type in all cases: functional
Design in all cases: scale not given: the % may be the effect or the level left
CCRF-CEM = assay: Growth inhibition of human CCRF-CEM cells assessed tumor cell growth at 10^-5 M
Summary of the method: (§1)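 NCI 60-human-tumor-cell-line panel screen. Each compound was tested at a single concentration of 10^-5 M, and percent growth of tumor cells was recorded for each cell line. Growth inhibition was expressed from these percent-growth values.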

HL-60(TB) = assay: Growth inhibition of human HL-60(TB) cells assessed tumor cell growth at 10^-5 M
Summary of the method: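 HL-60(TB), part of the 60-line panel, tested at a single concentration of 10^-5 M. The read-out is percent tumor cell growth relative to untreated growth.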

K562 = assay: Growth inhibition of human K562 cells assessed tumor cell growth at 10^-5 M; summary of the method: as §1
MOLT-4 = assay: Growth inhibition of human MOLT4 cells assessed tumor cell growth at 10^-5 M; summary of the method: as §1
[1] = Growth inhibition of human […] cells assessed tumor cell growth at 10^-5 M; summary of the method: as §1
A549 = assay: Growth inhibition of human A549 cells assessed tumor cell growth at 10^-5 M; summary of the method: as §1
EKVX = assay: Growth inhibition of human EKVX cells assessed tumor cell growth at 10^-5 M; summary of the method: as §1
HOP-62 = assay: Growth inhibition of human HOP62 cells assessed tumor cell growth at 10^-5 M; summary of the method: as §1
HOP-92 = assay: Growth inhibition of human HOP92 cells assessed tumor cell growth at 10^-5 M; summary of the method: as §1
NCI-H226 = assay: Growth inhibition of human NCI-H226 cells assessed tumor cell growth at 10^-5 M; summary of the method: as §1
NCI-H23 = assay: Growth inhibition of human NCI-H23 cells assessed tumor cell growth at 10^-5 M; summary of the method: as §1
NCI-H322M = assay: Growth inhibition of human NCI-H322M cells assessed tumor cell growth at 10^-5 M; summary of the method: as §1
NCI-H460 = assay: Growth inhibition of human NCI-H460 cells assessed tumor cell growth at 10^-5 M; summary of the method: as §1
NCI-H522 = assay: Growth inhibition of human NCI-H522 cells assessed tumor cell growth at 10^-5 M; summary of the method: as §1
COLO 205 = assay: Growth inhibition of human COLO205 cells assessed tumor cell growth at 10^-5 M; summary of the method: as §1
HCT-116 = assay: Growth inhibition of human HCT116 cells assessed tumor cell growth at 10^-5 M; summary of the method: as §1
HCT-15 = assay: Growth inhibition of human HCT15 cells assessed tumor cell growth at 10^-5 M; summary of the method: as §1
HT-29 = assay: Growth inhibition of human HT-29 cells assessed tumor cell growth at 10^-5 M; summary of the method: as §1
KM12 = assay: Growth inhibition of human KM12 cells assessed tumor cell growth at 10^-5 M; summary of the method: as §1
SW-620 = assay: Growth inhibition of human SW620 cells assessed tumor cell growth at 10^-5 M
Summary of the method: (§2)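 Single-dose screen at 10^-5 M across the 60 human tumor cell line panel, run to NCI standards. The value is the percent growth of each cell line in the presence of compound. Compounds active at this dose moved on to five-concentration testing (10^-4 to 10^-8 M).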

SF-268 = assay: Growth inhibition of human SF268 cells assessed tumor cell growth at 10^-5 M; summary of the method: as §1
SF-295 = assay: Growth inhibition of human SF295 cells assessed tumor cell growth at 10^-5 M; summary of the method: as §1
SF-539 = assay: Growth inhibition of human SF539 cells assessed tumor cell growth at 10^-5 M; summary of the method: as §1
SNB-19 = assay: Growth inhibition of human SNB19 cells assessed tumor cell growth at 10^-5 M; summary of the method: as §2
SNB-75 = assay: Growth inhibition of human SNB75 cells assessed tumor cell growth at 10^-5 M; summary of the method: as §2
U-251 = assay: Growth inhibition of human U251 cells assessed tumor cell growth at 10^-5 M; summary of the method: as §2
LOX IMVI = assay: Growth inhibition of human LOXIMVI cells assessed tumor cell growth at 10^-5 M; summary of the method: as §1
Malme-3M = assay: Growth inhibition of human MALME-3M cells assessed tumor cell growth at 10^-5 M; summary of the method: as §1
M14 = assay: Growth inhibition of human M14 cells assessed tumor cell growth at 10^-5 M; summary of the method: as §1
MDA-MB-435 = assay: Growth inhibition of human MDA-MB-435 cells assessed tumor cell growth at 10^-5 M; summary of the method: as §1
SK-MEL-2 = assay: Growth inhibition of human SK-MEL-2 cells assessed tumor cell growth at 10^-5 M; summary of the method: as §1
SK-MEL-28 = assay: Growth inhibition of human SK-MEL-28 cells assessed tumor cell growth at 10^-5 M; summary of the method: as §1
SK-MEL-5 = assay: Growth inhibition of human SK-MEL-5 cells assessed tumor cell growth at 10^-5 M; summary of the method: as §1
UACC-257 = assay: Growth inhibition of human UACC257 cells assessed tumor cell growth at 10^-5 M; summary of the method: as §2
UACC-62 = assay: Growth inhibition of human UACC62 cells assessed tumor cell growth at 10^-5 M; summary of the method: as §2
IGROV-1 = assay: Growth inhibition of human IGROV1 cells assessed tumor cell growth at 10^-5 M; summary of the method: as §1
OVCAR-3 = assay: Growth inhibition of human OVCAR3 cells assessed tumor cell growth at 10^-5 M; summary of the method: as §1
OVCAR-4 = assay: Growth inhibition of human OVCAR4 cells assessed tumor cell growth at 10^-5 M; summary of the method: as §1
OVCAR-5 = assay: Growth inhibition of human OVCAR5 cells assessed tumor cell growth at 10^-5 M; summary of the method: as §1
OVCAR-8 = assay: Growth inhibition of human OVCAR8 cells assessed tumor cell growth at 10^-5 M; summary of the method: as §1
NCI/ADR-RES = assay: Growth inhibition of human NCI/ADR-RES cells assessed tumor cell growth at 10^-5 M; summary of the method: as §1
SK-OV-3 = assay: Growth inhibition of human SKOV3 cells assessed tumor cell growth at 10^-5 M; summary of the method: as §1
786-0 = assay: Growth inhibition of human 786-0 cells assessed tumor cell growth at 10^-5 M; summary of the method: as §1
A498 = assay: Growth inhibition of human A498 cells assessed tumor cell growth at 10^-5 M; summary of the method: as §1
ACHN = assay: Growth inhibition of human ACHN cells assessed tumor cell growth at 10^-5 M; summary of the method: as §1
CAKI-1 = assay: Growth inhibition of human Caki1 cells assessed tumor cell growth at 10^-5 M; summary of the method: as §1
RXF 393 = assay: Growth inhibition of human RXF393 cells assessed tumor cell growth at 10^-5 M; summary of the method: as §1
SN12C = assay: Growth inhibition of human SN12C cells assessed tumor cell growth at 10^-5 M; summary of the method: as §1
TK-10 = assay: Growth inhibition of human TK10 cells assessed tumor cell growth at 10^-5 M; summary of the method: as §2
UO-31 = assay: Growth inhibition of human UO31 cells assessed tumor cell growth at 10^-5 M; summary of the method: as §2
PC-3 = assay: Growth inhibition of human PC3 cells assessed tumor cell growth at 10^-5 M; summary of the method: as §1
DU-145 = assay: Growth inhibition of human DU145 cells assessed tumor cell growth at 10^-5 M; summary of the method: as §1
MCF7 = assay: Growth inhibition of human MCF7 cells assessed tumor cell growth at 10^-5 M; summary of the method: as §1
MDA-MB-231 = assay: Growth inhibition of human MDA-MB-231 cells assessed tumor cell growth at 10^-5 M; summary of the method: as §1
[2] = Growth inhibition of human Hs 578T cells assessed tumor cell growth at 10^-5 M; summary of the method: as §1
BT-549 = assay: Growth inhibition of human BT549 cells assessed tumor cell growth at 10^-5 M; summary of the method: as §1
MDA-MB-468 = assay: Growth inhibition of human MDA-MB-468 cells assessed tumor cell growth at 10^-5 M; summary of the method: as §1
HCC 2998 = assay: Growth inhibition of human HCC2998 cells assessed tumor cell growth at 10^-5 M; summary of the method: as §1
T47D = assay: Growth inhibition of human T47D cells assessed tumor cell growth at 10^-5 M; summary of the method: as §2

SMILES: O=C1Nc2ccccc2/C1=C/c1cn(C(=O)c2ccc(Cl)cc2)c2ccccc12
- Activity (CCRF-CEM): 104.1%
- Activity (HL-60(TB)): 150.1%
- Activity (K562): 85.6%
- Activity (MOLT-4): 109.3%
- Activity [1]: 74.5%
- Activity (A549): 101.2%
- Activity (EKVX): 58.9%
- Activity (HOP-62): 110.7%
- Activity (HOP-92): 99.3%
- Activity (NCI-H226): 92.3%
- Activity (NCI-H23): 90.8%
- Activity (NCI-H322M): 126.5%
- Activity (NCI-H460): 107.2%
- Activity (NCI-H522): 85.5%
- Activity (COLO 205): 58.2%
- Activity (HCT-116): 91.5%
- Activity (HCT-15): 92%
- Activity (HT-29): 110%
- Activity (KM12): 40.8%
- Activity (SW-620): 102.4%
- Activity (SF-268): 99.8%
- Activity (SF-295): 114.3%
- Activity (SF-539): 99.3%
- Activity (SNB-19): 99%
- Activity (SNB-75): 87.7%
- Activity (U-251): 99.4%
- Activity (LOX IMVI): 100%
- Activity (Malme-3M): 117.8%
- Activity (M14): 102.4%
- Activity (MDA-MB-435): 109.9%
- Activity (SK-MEL-2): 119.8%
- Activity (SK-MEL-28): 92.9%
- Activity (SK-MEL-5): 97.6%
- Activity (UACC-257): 99.6%
- Activity (UACC-62): 89.3%
- Activity (IGROV-1): 72.6%
- Activity (OVCAR-3): 98.7%
- Activity (OVCAR-4): 78.2%
- Activity (OVCAR-5): 110.2%
- Activity (OVCAR-8): 95%
- Activity (NCI/ADR-RES): 104.2%
- Activity (SK-OV-3): 103.8%
- Activity (786-0): 111.4%
- Activity (A498): 116.3%
- Activity (ACHN): 102.9%
- Activity (CAKI-1): 59%
- Activity (RXF 393): 129.9%
- Activity (SN12C): 95.4%
- Activity (TK-10): 130%
- Activity (UO-31): 74.6%
- Activity (PC-3): 95.6%
- Activity (DU-145): 118.1%
- Activity (MCF7): 59%
- Activity (MDA-MB-231): 77.7%
- Activity [2]: 106%
- Activity (BT-549): 96.4%
- Activity (MDA-MB-468): 97.6%

SMILES: C=CCn1cc(/C=C2\C(=O)N(c3c(Cl)cccc3Cl)c3ccccc32)c2ccccc21
- Activity (HL-60(TB)): 93.4%
- Activity (K562): 53.6%
- Activity (MOLT-4): 71.8%
- Activity [1]: 86.7%
- Activity (A549): 95.2%
- Activity (EKVX): 80.5%
- Activity (HOP-62): 78.4%
- Activity (HOP-92): 72.1%
- Activity (NCI-H226): 87%
- Activity (NCI-H23): 83.7%
- Activity (NCI-H322M): 96.2%
- Activity (NCI-H460): 64.8%
- Activity (NCI-H522): 88.3%
- Activity (COLO 205): 111.6%
- Activity (HCC 2998): 92.3%
- Activity (HCT-116): 44.8%
- Activity (HCT-15): 48.8%
- Activity (HT-29): 85.4%
- Activity (KM12): 83.7%
- Activity (SW-620): 86.9%
- Activity (SF-268): 77.4%
- Activity (SF-295): 95.1%
- Activity (SF-539): 92.2%
- Activity (SNB-19): 97.4%
- Activity (SNB-75): 71.5%
- Activity (U-251): 63.1%
- Activity (LOX IMVI): 69.8%
- Activity (Malme-3M): 96.3%
- Activity (M14): 84.7%
- Activity (MDA-MB-435): 100.8%
- Activity (SK-MEL-2): 102.6%
- Activity (SK-MEL-28): 109.8%
- Activity (SK-MEL-5): 72.6%
- Activity (UACC-257): 116%
- Activity (UACC-62): 68.7%
- Activity (IGROV-1): 66.4%
- Activity (OVCAR-3): 88.2%
- Activity (OVCAR-4): 79.1%
- Activity (OVCAR-5): 98.9%
- Activity (OVCAR-8): 90.7%
- Activity (NCI/ADR-RES): 84.6%
- Activity (SK-OV-3): 98.2%
- Activity (786-0): 86.2%
- Activity (A498): 107.5%
- Activity (ACHN): 80.5%
- Activity (CAKI-1): 60.9%
- Activity (RXF 393): 93.3%
- Activity (SN12C): 94.9%
- Activity (TK-10): 100.4%
- Activity (UO-31): 56.7%
- Activity (PC-3): 58.2%
- Activity (DU-145): 101.7%
- Activity (MCF7): 89.3%
- Activity (MDA-MB-231): 83.4%
- Activity [2]: 86.4%
- Activity (BT-549): 127.4%
- Activity (T47D): 63.9%
- Activity (MDA-MB-468): 93.3%
